Assay results from ChEMBL document CHEMBL1123551, “3-Pyrroline N-oxide bis(carbamate) tumor inhibitors as analogues of indicine N-oxide” (J Med Chem, 1987).

Legend:
[1] = test system: P388; assay: In vivo antileukemic activity against P388 lymphocytic leukemia at a dose of 100 mg/kg administered intraperitoneally expressed as log of the number of tumor cells (cell kill); type: ADME, organism-based; set-up: dose 100 mg/kg, route intraperitoneal; conditions: mouse, ip
How it was run: (§1)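 P388 tumor inoculated ip. Drug solution in distilled water injected ip as five daily doses, starting 24 h after inoculation; some compounds were given as suspensions made fresh daily and used immediately.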

[2] = test system: P388; assay: In vivo antileukemic activity against P388 lymphocytic leukemia at a dose of 12.5 mg/kg administered intraperitoneally expressed as log of the number of tumor cells (cell kill); type: ADME, organism-based; set-up: dose 12.5 mg/kg, route intraperitoneal; conditions: mouse, ip; how it was run: as §1
[3] = test system: P388; assay: In vivo antileukemic activity against P388 lymphocytic leukemia at a dose of 200 mg/kg administered intraperitoneally expressed as log of the number of tumor cells (cell kill); type: ADME, organism-based; set-up: dose 200 mg/kg, route intraperitoneal; conditions: mouse, ip; how it was run: as §1
[4] = test system: P388; assay: In vivo antileukemic activity against P388 lymphocytic leukemia at a dose of 25 mg/kg administered intraperitoneally expressed as log of the number of tumor cells (cell kill); type: ADME, organism-based; set-up: dose 25 mg/kg, route intraperitoneal; conditions: mouse, ip; how it was run: as §1
[5] = test system: P388; assay: In vivo antileukemic activity against P388 lymphocytic leukemia at a dose of 400 mg/kg administered intraperitoneally expressed as log of the number of tumor cells (cell kill); type: ADME, organism-based; set-up: dose 400 mg/kg, route intraperitoneal; conditions: mouse, ip; how it was run: as §1
[6] = test system: P388; assay: In vivo antileukemic activity against P388 lymphocytic leukemia at a dose of 50 mg/kg administered intraperitoneally expressed as log of the number of tumor cells (cell kill); type: ADME, organism-based; set-up: dose 50 mg/kg, route intraperitoneal; conditions: mouse, ip; how it was run: as §1
[7] = test system: P388; assay: In vivo antileukemic activity against P388 lymphocytic leukemia at a dose of 100 mg/kg administered intraperitoneally expressed as ratio of survival of treated compared to untreated control animals; type: functional, Mus musculus; conditions: route intraperitoneal
How it was run: (§2)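 Drug given ip as a solution in distilled water. Five daily doses, starting 24 h after ip tumor inoculation. % T/C is the survival of treated animals divided by that of untreated controls, expressed as a percent. Log cell kill (KE) is the log of tumor cell number at the end of treatment relative to the start. Weight change of treated animals is recorded relative to controls.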

[8] = test system: P388; assay: In vivo antileukemic activity against P388 lymphocytic leukemia at a dose of 400 mg/kg administered intraperitoneally expressed as weight change of treated to control animals; type: functional, Mus musculus; conditions: route intraperitoneal
How it was run: (§3)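 P388 leukemia inoculated ip. Test drug in distilled water given ip once daily for 5 days, beginning 24 h post-inoculation; some compounds were dosed as suspensions prepared fresh daily and used immediately. Read-out is body weight change of treated animals relative to untreated controls.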

[9] = test system: P388; assay: In vivo antileukemic activity against P388 lymphocytic leukemia at a dose of 50 mg/kg administered intraperitoneally expressed as weight change of treated to control animals; type: functional, Mus musculus; conditions: route intraperitoneal; how it was run: as §3
[10] = test system: P388; assay: In vivo antileukemic activity against P388 lymphocytic leukemia at a dose of 12.5 mg/kg administered intraperitoneally expressed as ratio of survival of treated compared to untreated control animals; type: functional, Mus musculus; conditions: route intraperitoneal; how it was run: as §2
[11] = test system: P388; assay: In vivo antileukemic activity against P388 lymphocytic leukemia at a dose of 200 mg/kg administered intraperitoneally expressed as ratio of survival of treated compared to untreated control animals; type: functional, Mus musculus; conditions: route intraperitoneal; how it was run: as §2
[12] = test system: P388; assay: In vivo antileukemic activity against P388 lymphocytic leukemia at a dose of 25 mg/kg administered intraperitoneally expressed as ratio of survival of treated compared to untreated control animals; type: functional, Mus musculus; conditions: route intraperitoneal; how it was run: as §2
[13] = test system: P388; assay: In vivo antileukemic activity against P388 lymphocytic leukemia at a dose of 200 mg/kg administered intraperitoneally expressed as weight change of treated to control animals; type: functional, Mus musculus; conditions: route intraperitoneal; how it was run: as §3
[14] = test system: P388; assay: In vivo antileukemic activity against P388 lymphocytic leukemia at a dose of 25 mg/kg administered intraperitoneally expressed as weight change of treated to control animals; type: functional, Mus musculus; conditions: route intraperitoneal; how it was run: as §3
[15] = test system: P388; assay: In vivo antileukemic activity against P388 lymphocytic leukemia at a dose of 400 mg/kg administered intraperitoneally expressed as ratio of survival of treated compared to untreated control animals; type: functional, Mus musculus; conditions: route intraperitoneal; how it was run: as §2
[16] = test system: P388; assay: In vivo antileukemic activity against P388 lymphocytic leukemia at a dose of 50 mg/kg administered intraperitoneally expressed as ratio of survival of treated compared to untreated control animals; type: functional, Mus musculus; conditions: route intraperitoneal; how it was run: as §2
[17] = test system: P388; assay: In vivo antileukemic activity against P388 lymphocytic leukemia at a dose of 100 mg/kg administered intraperitoneally expressed as weight change of treated to control animals; type: functional, Mus musculus; conditions: route intraperitoneal; how it was run: as §3
[18] = test system: P388; assay: In vivo antileukemic activity against P388 lymphocytic leukemia at a dose of 12.5 mg/kg administered intraperitoneally expressed as weight change of treated to control animals; type: functional, Mus musculus; conditions: route intraperitoneal; how it was run: as §3
[19] = test system: P388; assay: In vivo antileukemic activity against P388 lymphocytic leukemia at a dose of 15 mg/kg administered intraperitoneally expressed as log of the number of tumor cells (cell kill); type: ADME, organism-based; set-up: dose 15 mg/kg, route intraperitoneal; conditions: mouse, ip; how it was run: as §1
[20] = test system: P388; assay: In vivo antileukemic activity against P388 lymphocytic leukemia at a dose of 3.75 mg/kg administered intraperitoneally expressed as log of the number of tumor cells (cell kill); type: ADME, organism-based; set-up: dose 3.75 mg/kg, route intraperitoneal; conditions: mouse, ip; how it was run: as §1
[21] = test system: P388; assay: In vivo antileukemic activity against P388 lymphocytic leukemia at a dose of 30 mg/kg administered intraperitoneally expressed as log of the number of tumor cells (cell kill); type: ADME, organism-based; set-up: dose 30 mg/kg, route intraperitoneal; conditions: mouse, ip; how it was run: as §1
[22] = test system: P388; assay: In vivo antileukemic activity against P388 lymphocytic leukemia at a dose of 7.5 mg/kg administered intraperitoneally expressed as log of the number of tumor cells (cell kill); type: ADME, organism-based; set-up: dose 7.5 mg/kg, route intraperitoneal; conditions: mouse, ip; how it was run: as §1
[23] = test system: P388; assay: In vivo antileukemic activity against P388 lymphocytic leukemia at a dose of 3.75 mg/kg administered intraperitoneally expressed as weight change of treated to control animals; type: functional, Mus musculus; conditions: route intraperitoneal; how it was run: as §3
[24] = test system: P388; assay: In vivo antileukemic activity against P388 lymphocytic leukemia at a dose of 30 mg/kg administered intraperitoneally expressed as weight change of treated to control animals; type: functional, Mus musculus; conditions: route intraperitoneal; how it was run: as §3
[25] = test system: P388; assay: In vivo antileukemic activity against P388 lymphocytic leukemia at a dose of 7.5 mg/kg administered intraperitoneally expressed as weight change of treated to control animals; type: functional, Mus musculus; conditions: route intraperitoneal; how it was run: as §3
[26] = test system: P388; assay: In vivo antileukemic activity against P388 lymphocytic leukemia at a dose of 15 mg/kg administered intraperitoneally expressed as ratio of survival of treated compared to untreated control animals; type: functional, Mus musculus; conditions: route intraperitoneal; how it was run: as §2
[27] = test system: P388; assay: In vivo antileukemic activity against P388 lymphocytic leukemia at a dose of 3.75 mg/kg administered intraperitoneally expressed as ratio of survival of treated compared to untreated control animals; type: functional, Mus musculus; conditions: route intraperitoneal; how it was run: as §2
[28] = test system: P388; assay: In vivo antileukemic activity against P388 lymphocytic leukemia at a dose of 30 mg/kg administered intraperitoneally expressed as ratio of survival of treated compared to untreated control animals; type: functional, Mus musculus; conditions: route intraperitoneal; how it was run: as §2
[29] = test system: P388; assay: In vivo antileukemic activity against P388 lymphocytic leukemia at a dose of 7.5 mg/kg administered intraperitoneally expressed as ratio of survival of treated compared to untreated control animals; type: functional, Mus musculus; conditions: route intraperitoneal; how it was run: as §2
[30] = test system: P388; assay: In vivo antileukemic activity against P388 lymphocytic leukemia at a dose of 15 mg/kg administered intraperitoneally expressed as weight change of treated to control animals; type: functional, Mus musculus; conditions: route intraperitoneal; how it was run: as §3
[31] = test system: P388; assay: In vivo antileukemic activity against P388 lymphocytic leukemia at a dose of 240 mg/kg administered intraperitoneally expressed as log of the number of tumor cells (cell kill); type: ADME, organism-based; set-up: dose 240 mg/kg, route intraperitoneal; conditions: mouse, ip; how it was run: as §1
[32] = test system: P388; assay: In vivo antileukemic activity against P388 lymphocytic leukemia at a dose of 240 mg/kg administered intraperitoneally expressed as ratio of survival of treated compared to untreated control animals; type: functional, Mus musculus; conditions: route intraperitoneal; how it was run: as §2
[33] = test system: P388; assay: In vivo antileukemic activity against P388 lymphocytic leukemia at a dose of 240 mg/kg administered intraperitoneally expressed as weight change of treated to control animals; type: functional, Mus musculus; conditions: route intraperitoneal; how it was run: as §3

Structure (SMILES)	KE [1]	KE [2]	KE [4]	KE [6]	T/C [7]	Weight change [9]	T/C [10]	T/C [12]	Weight change [14]	T/C [16]	Weight change [17]	Weight change [18]	also measured
CNC(=O)OCC1=CC[N+](C)([O-])C1COC(=O)NC (centres undefined)	1.7	0.39	-1.23	0.62	159%	-1.5 g	142%	122%	-1.2 g	145%	-2.1 g	-3.8 g	KE [3]: 1; KE [5]: 0.34; Weight change [8]: -5.7 g; T/C [11]: 150%; Weight change [13]: -2.4 g; T/C [15]: 143%
CC(C)NC(=O)OCC1=C(COC(=O)NC(C)C)C(c2ccccc2)N(C)C1 (centres undefined)	5.18	0.84	0	0.53	225%	-2 g	121%	136%	-0.9 g	145%	-2.2 g	0 g	–
CC(C)NC(=O)OCc1cn(C)c(-c2ccccc2)c1COC(=O)NC(C)C	–	–	–	–	–	–	–	–	–	–	–	–	KE [19]: 2.63; KE [20]: -0.7; KE [21]: 1.99; KE [22]: 0.32; Weight change [23]: -0.5 g; Weight change [24]: -3.4 g; Weight change [25]: -1.9 g; T/C [26]: 181%; T/C [27]: 129%; T/C [28]: 171%; T/C [29]: 145%; Weight change [30]: -3.2 g
C[N+]1([O-])CC=CC1	–	–	–	–	–	–	–	–	–	–	–	–	KE [31]: -0.12; T/C [32]: 108%; Weight change [33]: -0.2 g
CC(C)NC(=O)OCC1=C(COC(=O)NC(C)C)C(C)(C)[N+](C)([O-])C1c1ccccc1 (centres undefined)	-1.53	-1.54	-1.64	-1.53	107%	0.9 g	108%	100%	0.1 g	107%	0.7 g	2.1 g	–
CC(C)NC(=O)OCC1=C(COC(=O)NC(C)C)C(c2ccccc2)[N+](C)([O-])C1 (centres undefined)	-0.11	-1.21	-1.5	-1.16	134%	-0.6 g	115%	109%	-0.1 g	116%	-1.5 g	1.6 g	–
